# Source: PubChem BioAssay (The Scripps Research Institute Molecular Screening Center)
# TAAR1 agonist: human TAAR1 agonists, primary screen, Fluo-8 calcium fluorescence, CHO RD-HGA16 cells | Trace amine-associated receptor 1 (Homo sapiens), Q96RJ0 | activation, % at 3 µM | hit rate 0.99% among 360,000 | vehicle wells 0%, saturating PEA agonist 100%;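 active = activation above the mean activation of all test compounds in the run plus 3 SD, cut at about 38% in these data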
# Target sequence (Q96RJ0 whole entry, looked up): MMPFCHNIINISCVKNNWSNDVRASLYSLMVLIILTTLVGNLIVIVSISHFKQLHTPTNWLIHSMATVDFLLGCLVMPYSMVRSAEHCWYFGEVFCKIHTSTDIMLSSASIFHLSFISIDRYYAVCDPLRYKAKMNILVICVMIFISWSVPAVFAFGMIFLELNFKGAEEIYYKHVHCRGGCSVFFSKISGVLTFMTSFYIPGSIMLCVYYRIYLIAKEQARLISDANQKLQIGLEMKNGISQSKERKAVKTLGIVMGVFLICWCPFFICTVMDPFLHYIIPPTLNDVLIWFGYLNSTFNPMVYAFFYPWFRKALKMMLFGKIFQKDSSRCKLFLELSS
#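 Signal – calcium-sensitive Fluo-8 signal, excitation 470-495, emission 515-575 nm · System – RD-HGA16 (CHO) cells co-expressing Gα16 and hTAAR1 · Incubation – 17-24 h seeding, 75 min 37 °C dye, 30 min RT · Compound dosing – 3 µM single concentration · Repeats – no replicates (n 1)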
# GPR7 antag: GPR7 receptor antagonists, primary screen, cell-based, fluorescence, single concentration; inhibition, % at 4.4 µM; AID 1861, 2009; Neuropeptides B/W receptor type 1 (Homo sapiens), P48145; hit rate 1.1% among 290,000; GPR7-expressing cells, fluorescence antagonist assay; in the data active = inhibition above about 16%, passing the limit was not always enough;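 also: cells stimulated with the agonist NPW; 0% = agonist with vehicle and 100% = vehicle without agonist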
# Target sequence (P48145 whole entry, looked up): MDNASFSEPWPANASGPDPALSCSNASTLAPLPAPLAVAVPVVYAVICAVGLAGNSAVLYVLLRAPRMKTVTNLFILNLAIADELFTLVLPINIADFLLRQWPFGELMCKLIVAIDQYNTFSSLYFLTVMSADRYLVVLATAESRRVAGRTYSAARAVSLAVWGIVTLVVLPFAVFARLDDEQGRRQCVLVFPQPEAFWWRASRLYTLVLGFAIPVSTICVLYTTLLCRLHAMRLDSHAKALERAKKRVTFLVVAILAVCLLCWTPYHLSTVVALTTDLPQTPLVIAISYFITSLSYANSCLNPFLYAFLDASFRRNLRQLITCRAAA
# OX1R antag-1: antagonists of human orexin 1 receptor (OX1R). Orexin/Hypocretin receptor type 1 (Homo sapiens), O43613. OX1R-expressing cells, FRET antagonist read-out. inhibition, % at 6.6 µM. hit rate 1.8% among 330,000; in the data active = inhibition mostly above about 38%, no sharp cut-off; inactive = mostly below about 40%;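 also: 0% = agonist challenge alone and 100% = reference antagonist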
# OX1R antag-2: OX1R (HCRTR1) antagonists, primary screen, fluorescence, CHO/OX1R cells, Fluo-8 calcium, orexin A | Fluo-8 calcium fluorescence | inhibition, % at 5 µM | hit rate 0.43% among 330,000 | AID 434989, 2010;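 active = inhibition above its plate's threshold, mean inhibition of all tested compounds on the plate plus 3 SD, cut at about 37% in these data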;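 also: 0% = orexin A challenge wells and 100% = SB-334867-A antagonist wells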
# CHO parental Ca: ATP-evoked calcium signal inhibitors, parental CHO, primary screen, counter-screen for OX1R antagonist project, cell-based, fluorescence, Fluo-8 calcium dye; hit rate 0.63% among 330,000; inhibition, % at 5.6 µM; parental CHO-K1, ATP-induced calcium, Fluo-8 fluorescence; AID 463079, 2010;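 active = inhibition above that plate's mean sample inhibition plus 3 SD, cut at about 26% in these data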;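 also: 0% = ATP-challenged DMSO wells and 100% = DMSO wells without ATP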
#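 Test system: untransfected parental CHO cell line; also added: ATP stimulus; dosing: 5.6 µM, single dose; signal: calcium-sensitive Fluo-8 fluorescence; measure: percent inhibition of ATP-evoked calcium rise, normalized to controls; benchmarks: low control ATP plus DMSO, high control DMSO only; replication: one well per compound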
# TAAR1 antagonist: human TAAR1 antagonists, primary screen, Fluo-8 calcium fluorescence, CHO RD-HGA16 cells; Trace amine-associated receptor 1 (Homo sapiens), Q96RJ0; antagonist; inhibition, % at 3 µM; hit rate 1.5% among 360,000;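 active = inhibition above a per-plate cutoff, the mean inhibition of test compounds on that plate plus 3 SD, cut at about 49% in these data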;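 also: 0% = DMSO plus EC80 beta-PEA response and 100% = DMSO alone without agonist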
#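 Test system: hTAAR1-expressing CHO RD-HGA16 cells, Gα16-coupled; Probe or stimulus: EC80 β-phenethylamine stimulus; Compound dosing: single nominal final test compound concentration of 3 µM; Timing: 140 s kinetic read after compound, 140 s after agonist; Signal: Fluo-8 calcium-sensitive fluorescence; Measure: % inhibition of agonist calcium response; Controls: DMSO and EC80 PEA controls.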
# Numbers without * were called inactive; x = no result shown. A selection: hits, their analogues and other compounds. The true share with any hit is near 4.6%.
SMILES,TAAR1 agonist,GPR7 antag,OX1R antag-1,OX1R antag-2,CHO parental Ca,TAAR1 antagonist
O=C(/C=C/c1ccccc1)Nc1nc(-c2ccncc2)cs1,3,15,25,-18,17,50*
CN(C)c1cc(-c2ccc([N+](=O)[O-])cc2)oc(=O)c1Cl,0,-17,49*,-21,-12,-4
CN(CCOc1ccc(-c2ccn(S(=O)(=O)c3c(Cl)cccc3Cl)n2)cc1)c1ccccn1,3,-2,12,-20,-8,5
CN(C)S(=O)(=O)c1cccc(NC(=O)CSc2ncnc3ccccc23)c1,6,-5,24,2,29*,16
Nc1[nH]c(C(=O)c2ccccc2)c(-c2ccccc2C(F)(F)F)c1C(=O)c1c[nH]c2ccccc12,3,x,x,x,x,-22
Cc1csc(=O)n1CCC(=O)OCc1nnc(-c2ccc([N+](=O)[O-])cc2)o1,0,x,50*,-16,-12,-7
CC1(S(=O)(=O)O)CC(=O)c2ccccc2C1=O (stereo not given),0,-8,60*,-2,-2,3
O=S(=O)(NCc1csc(-c2cccnc2)n1)c1ccc(F)cc1,13,11,18,-14,-5,-29
O=C1C2CCCN2C(=O)N1CCN1CCN(c2cccc(C(F)(F)F)c2)CC1 (stereo not given),2,x,x,x,x,-8
Cc1cc(C)cc(NC(=O)Nc2ccc(-n3ccc(C(F)(F)F)n3)cc2)c1,4,9,54*,54*,40*,32
CCn1c2ccccc2c2cc(NC(=O)COc3ccccc3)ccc21,1,-12,65*,-20,-35,-3
CCOC(=O)C1CCN(C(c2cccnc2)c2c(NC(=O)c3ccco3)sc(C)c2C)CC1 (stereo not given),23,27*,8,-35,-8,26
Cc1ccc2cc(C3C(C#N)=C(N)Oc4c3ccc3cccnc43)c(=O)[nH]c2c1 (stereo not given),x,-6,45*,-12,-23,x
Cn1c(=O)c2cc(NCc3ccccc3)nnc2n(C)c1=O,10,-2,48*,-17,-9,2
COc1ccc(S(=O)(=O)Cc2ccc(C(=O)N3CCN(c4cccc(C)c4C)CC3)o2)cc1,0,-1,11,7,48*,33
CSCCC(NC(=O)c1ccc([N+](=O)[O-])cc1Cl)C(=O)OCC(=O)NC(=O)CN1CCCC1=O (stereo not given),0,x,56*,-1,-8,-3
CCCCn1c(=O)nc2n(-c3ccc(C)cc3)c3ccccc3cc-2c1=O,-1,9,27,-27,-18,-18
O=C(O)c1ccc(N/N=C/C=C/c2ccc([N+](=O)[O-])o2)cc1,33,-2,63,49*,52*,42
O=C(O)c1ccccc1Nc1cc(Cl)c2nonc2c1[N+](=O)[O-],1,-17,61*,-5,-9,-30
O=C(N[C@H](C(=O)N1CCC[C@H]1C(=O)NC1CCCC1)C1CCCCC1)c1ccccc1,1,x,x,x,x,3
Cc1cc(C(=O)N/N=C\c2ccc(COc3ccc([N+](=O)[O-])cc3)o2)ccc1[N+](=O)[O-],14,-5,24,4,-1,54*
O=C(COC(=O)c1cc(=O)[nH]c2ccc(Br)cc12)c1ccccc1,41*,1,18,-38,-21,26
COC(=O)C1=CN(c2ccc(C(C)(C)C)cc2)C(N)=C(C#N)C1c1cccc2ccccc12 (stereo not given),1,x,x,x,x,-17
Cc1ccc(NS(=O)(=O)c2ccc3c(c2)CC(=O)N3)cc1C,8,6,5,-7,0,-29
COCC1CCCCN1C(=O)c1cc(COc2ccc3ncccc3c2)on1 (stereo not given),6,11,33,55*,47*,15
SMILES,TAAR1 agonist,GPR7 antag,OX1R antag-1,OX1R antag-2,CHO parental Ca,TAAR1 antagonist
O=S(=O)(c1ccc(F)cc1)N1CCN(c2nc(-c3cccnc3)nc3ccccc23)CC1,15,x,7,0,-26,41
CCOC(=O)c1ccc(-c2ccc3c(=O)c4ccccc4n(C)c3c2)cc1F,7,-1,66*,8,-3,6
N#CC(C#N)=C1c2cc(S(=O)(=O)NCCO)ccc2-c2ccc(S(=O)(=O)NCCO)cc21,0,-1,69*,-9,0,-26
O=c1c2ccccc2ncn1-c1cccc([N+](=O)[O-])c1,0,x,22,-6,9,-17
NC(c1ccccc1)c1csc(NC(=O)NCC2CCCCC2)n1 (stereo not given),10,x,x,x,x,-8
COC(=O)c1ccc(C)c(NC(=O)CCSc2ccc(Cl)cc2)c1,10,-1,25,-28,-27,7
CCOc1ccccc1NC(=O)CN1CCC(NC(=O)Nc2ccccc2)CC1,1,-9,3,-11,-15,-9
O=C(N/C=C\n1cnc2cc(C(F)(F)F)ccc21)c1ccc([N+](=O)[O-])cc1,3,16,18,-25,2,-18
O=C(NCc1cccc(F)c1)c1cccc2c1C(=O)c1ccc(N3CCC(Cc4ccccc4)CC3)cc1S2(=O)=O,x,x,15,40,42*,x
O=C(NC1=C(Nc2ccc(Cl)cc2)C(=O)c2ccccc2C1=O)c1ccccc1,8,-6,56,-11,-27,26
Cc1cc(Br)cn2c(Cc3ccccc3)c(-c3ccc(C#N)cc3)nc12,-1,x,x,x,x,-14
O=C(Cc1ccc(Cl)cc1)Nc1ccc(SC(F)F)cc1,3,0,-2,4,18,55*
CCOCCCNC(=O)C1CCC(CNS(=O)(=O)c2cccc3nsnc23)CC1 (stereo not given),7,-7,53*,-12,-7,7
O=C(NCc1cccs1)c1cccn2c(=O)c3sccc3nc12,3,-2,20,-10,-19,-20
CSCC[C@H](NC(=O)c1ccc2ccccc2c1)C(=O)N1CCC2(CC1)NCCc1[nH]cnc12,0,-9,2,-13,-7,-16
O=C(COC(=O)CN1C(=O)NC2(CCCC2)C1=O)Nc1ccccc1C(F)(F)F,3,x,7,-15,-3,-16
COc1ccc(C(=O)/C=C/C(=O)N(CC(=O)NC2CCCCC2)Cc2ccccc2)c(O)c1,41*,-10,x,x,x,66*
